Data set [1] concerns Vaccinia virus. Kind of data set: Antiviral activity against Vaccinia virus infected in human foreskin fibroblasts by plaque assay. The format is functional, organism-based. As to conditions: Orthopoxvirus vaccinia.
Data set [2] deals with Cowpox virus. In words: Antiviral activity against Cowpox virus infected in human foreskin fibroblasts by plaque assay. It counts as functional, organism-based.
Data set [3] is described as follows: Solubility in water. The format is physicochemical.
For the next data set, the system named is Intestine. In words: (§1) Metabolic stability in rat intestinal homogenate. It counts as ADME, tissue-based. As to conditions: tissue homogenate.
Another data set deals with Liver. In words: (§2) Metabolic stability in rat liver homogenate. The format is ADME, tissue-based. Particulars: tissue homogenate.
The nature of data set [4]: as §2. The format is ADME, tissue-based. Particulars: liver homogenate.
Data set [5] is described as follows: Permeability from apical to basolateral side in human Caco-2 cells after 21 days. The format is ADME, cell-based. As to conditions: read-out: permeability. In outline: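 Caco-2 monolayers were used 21 days post-seeding. Basolateral aliquots were taken at set intervals and replaced with HEPES buffer pH 7.4. Monolayer integrity was checked by transepithelial resistance.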

The next data set relates to Caco-2. In words: Permeability from apical to basolateral side in human Caco-2 cells after 21 days relative to vidarabine. It counts as ADME, cell-based. As to conditions: caco-2, 504 h. Put shortly: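 Caco-2 monolayers were used 21 days post-seeding, with integrity checked by transepithelial resistance. Basolateral aliquots were taken at set intervals and replaced with HEPES buffer pH 7.4.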

The next data set relates to Plasma. The format is ADME, cell-free. Particulars: rat.
The next data set has as its system HFF. In words: (§3) Cytotoxicity against HFF. It counts as cell-based. Particulars: human, hff. In outline: (§4)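 Cytotoxicity scored visually in uninfected human foreskin fibroblasts, reported as the 50% inhibitory concentration.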
Data set [6] relates to HeLa. In words: Cellular uptake in human HeLa cells expressing human PEPT1 transporter after 45 mins. It counts as ADME, cell-based. Particulars: 0.75 h. Put shortly:
(§5)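 Direct uptake measured over 45 min and expressed as nmol/mg, in HeLa cells stably expressing hPEPT1 and in parental HeLa controls. Valacyclovir served as the positive control for hPEPT1 carrier-mediated uptake. Values are means ± SD of three experiments.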

Data set [7] relates to HeLa. In words: Cellular uptake in human HeLa cells after 45 mins. The format is ADME, cell-based. As to conditions: 0.75 h. Put shortly:
as §5

Data set [8] can be described thus: Oral bioavailability in human. The format is ADME, organism-based. Particulars: in vivo.
In data set [9] the test system is Vaccinia virus. In words: Antiviral activity against Vaccinia virus infected in HFF by plaque assay in presence of deoxy-coformycin. The format is functional, organism-based. As to conditions: Orthopoxvirus vaccinia.
In data set [10] the test system is Cowpox virus. Kind of data set: Antiviral activity against Cowpox virus infected in HFF by plaque assay in presence of deoxy-coformycin. It counts as functional, organism-based.
The nature of data set [11]: as §3. The format is cell-based. Particulars: human, HFF cells. Put shortly:
as §4

Data set [12] is described as follows: Cytotoxicity against HFF in presence of deoxy-coformycin. The format is cell-based. As to conditions: human, HFF cells. Put shortly:
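Cytotoxicity was scored visually in uninfected HFF cells, with 1 μM deoxycoformycin present, and reported as the 50% inhibitory concentration.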

A short description of data set [13]: as §1. It counts as ADME, tissue-based, Intestine. As to conditions: intestinal homogenate.

Structures are written as SMILES. In brackets after ≈: the same amount, converted by molar mass. Bounds are passed on as bounds.

For `CC(C)C[C@@H](N)C(=O)OC[C@H]1O[C@@H](n2cnc3c(N)ncnc32)[C@@H](O)[C@@H]1O`, the concentration for a half-maximal effect (EC50) in the data set with Vaccinia virus [1] stood at 3 µM; in the data set with Cowpox virus [2] it was 2.5 µM. This compound registered a solubility in [3] greater than 10000 µg/mL. The values for the t1/2 with Intestine and in the data set with Liver were 2.4 min and 3.6 min, respectively.
As for `Nc1ncnc2c1ncn2[C@@H]1O[C@H](COC(=O)[C@@H](N)Cc2ccccc2)[C@@H](O)[C@@H]1O`, the EC50 in the data set with Vaccinia virus [1] turned out to be 1.8 µM; with Cowpox virus [2], 3.5 µM. For the same compound, the solubility in data set [3] is greater than 10000 µg/mL. The compound also came in with a t1/2 with Intestine of 16.2 min. This compound also gave a half-life in [4] of 1.02 min. Further, the Papp A→B in data set [5] came to 0.668 ×10⁻⁶ cm/s. For the same compound, in the data set with Caco-2, the “fold change (FC)” value was 8.05.
Consider `CC[C@H](C)[C@@H](N)C(=O)OC[C@H]1O[C@@H](n2cnc3c(N)ncnc32)[C@@H](O)[C@@H]1O`, for which the EC50 came to 2.9 µM in the data set with Vaccinia virus [1] and 3.5 µM in the data set on Cowpox virus [2]. In addition, the solubility in data set [3] is greater than 10000 µg/mL. The t1/2 stood at 474 min in the data set with Intestine, 18.6 min in the data set with Liver and 96.6 min in the data set on Plasma.
Regarding `CC(C)[C@@H](N)C(=O)OC[C@H]1O[C@@H](n2cnc3c(N)ncnc32)[C@@H](O)[C@@H]1O`, the concentration giving a half-maximal response (EC50) is 4.1 µM in the data set with Vaccinia virus [1] and 8 µM with Cowpox virus [2]. In the data set with HFF, this compound gave a CC50 greater than 100 µM. This compound also yielded a solubility in data set [3] greater than 10000 µg/mL. The figures for the t1/2 entry in the data set with Intestine, with Liver and in the data set with Plasma were “Stable”, 27.6 min and 615.6 min, respectively. Besides, in data set [5], the Papp A→B is 0.601 ×10⁻⁶ cm/s. Besides, the “fold change (FC)” value in the data set on Caco-2 is reported as 7.2.
In the case of `Nc1ncnc2c1ncn2[C@@H]1O[C@H](COC(=O)[C@H](N)Cc2ccccc2)[C@@H](O)[C@@H]1O`, the 50% effective concentration (EC50) came out at 2.3 µM in the data set on Vaccinia virus [1] and 4 µM in the data set with Cowpox virus [2]. This compound also returned a CC50 in the data set on HFF greater than 100 µM. For the same compound, in [3], the solubility was greater than 10000 µg/mL. Besides, the results for the t1/2 in the data set with Intestine and in the data set on Liver were 35.4 min and 6 min, respectively.
In the case of `CC(C)C[C@H](N)C(=O)OC[C@H]1O[C@@H](n2cnc3c(N)ncnc32)[C@@H](O)[C@@H]1O`, the concentration giving a half-maximal response (EC50) was determined as 3.3 µM in the data set on Vaccinia virus [1] and 3 µM in the data set on Cowpox virus [2]. This compound showed a 50% cytotoxic concentration (CC50) in the data set with HFF greater than 100 µM. Further, the solubility in data set [3] is greater than 10000 µg/mL. For the same compound, the figures for the t1/2 with Intestine and in the data set on Liver were 1.8 min and 3 min, respectively.
As to `Nc1ncnc2c1ncn2[C@@H]1O[C@H](COC(=O)[C@H](N)CC(=O)O)[C@@H](O)[C@@H]1O`, the half-maximal effective concentration (EC50) came to 2.5 µM with Vaccinia virus [1] and 4 µM in the data set on Cowpox virus [2]. The CC50 in the data set on HFF is greater than 100 µM. This compound displayed a solubility in data set [3] greater than 10000 µg/mL.
The corresponding values for `Nc1ncnc2c1ncn2[C@@H]1O[C@H](COC(=O)C[C@@H](N)C(=O)O)[C@@H](O)[C@@H]1O` are 3.5 µM, 25 µM, greater than 100 µM and greater than 10000 µg/mL.
Turning to `COC(=O)[C@H](NP(=O)(OC[C@H]1O[C@@H](n2cnc3c(N)ncnc32)[C@@H](O)[C@@H]1O)Oc1ccccc1)C(C)C` (some centres not stated), in [3], the solubility is greater than 10000 µg/mL. Further, the results for the t1/2 in the data set with Intestine, with Liver and in the data set on Plasma were 1099 min, 355 min and 21 min, respectively.
Turning to `CC(C)[C@H](N)C(=O)OC[C@H]1O[C@@H](n2cnc3c(N)ncnc32)[C@@H](O)[C@@H]1O`, the EC50 in the data set on Vaccinia virus [1] was 4.8 µM; in the data set on Cowpox virus [2], 4 µM. Moreover, the solubility in data set [3] is greater than 10000 µg/mL. Moreover, the Drug uptake in the data set on HeLa [6] worked out at 80.3 nmol/mg; in the data set with HeLa [7] it was 3.9 nmol/mg. The t1/2 in the data set on Intestine turned out to be 18 min; in the data set with Liver it was 1.8 min; in the data set with Plasma, 7.8 min.
As to `CC[C@H](C)[C@H](N)C(=O)OC[C@H]1O[C@@H](n2cnc3c(N)ncnc32)[C@@H](O)[C@@H]1O`, the concentration for a half-maximal effect (EC50) was 4.5 µM in the data set on Vaccinia virus [1] and 2.5 µM with Cowpox virus [2]. This compound showed a CC50 with HFF greater than 100 µM. Also, in [3], the solubility was greater than 10000 µg/mL. Besides, the Drug uptake in the data set with HeLa [6] was 202 nmol/mg; in the data set on HeLa [7], 7.5 nmol/mg. Further, the t1/2 in the data set with Intestine came to 34.8 min; in the data set with Liver it was 3.6 min; in the data set on Plasma, 215 min. Besides, the Papp A→B in data set [5] amounted to 1.03 ×10⁻⁶ cm/s. In the data set with Caco-2, the “fold change (FC)” value stood at 12.4.
Turning to `COC(=O)[C@@H](NP(=O)(OC[C@H]1O[C@@H](n2cnc3c(N)ncnc32)[C@@H](O)[C@@H]1O)Oc1ccccc1)C(C)C` (some centres not stated), the solubility in data set [3] is greater than 10000 µg/mL. In addition, the t1/2 result in the data set with Intestine is “Stable”; in the data set with Liver, “Stable”; with Plasma, 18 min.
In the case of `Nc1ccn(C[C@@H](CO)OCP(=O)(O)O)c(=O)n1.O.O` [CIDOFOVIR], in data set [8], the bioavailability came out at 2%.
For the compound `CC(C)[C@H](N)C(=O)OCCOCn1cnc2c(=O)[nH]c(N)nc21` [VALACYCLOVIR], the Drug uptake in the data set with HeLa [6] is given as 221 nmol/mg; in the data set with HeLa [7], 11.6 nmol/mg.
With `Nc1ncnc2c1ncn2[C@@H]1O[C@H](CO)[C@@H](O)[C@@H]1O` [VIDARABINE], the EC50 was 6.2 µM in the data set on Vaccinia virus [1], 12.6 µM in the data set on Cowpox virus [2], 1 µM in the data set with Vaccinia virus [9] and 1.4 µM in the data set on Cowpox virus [10]. The 50% cytotoxic concentration (CC50) in data set [11] was greater than 100 µM; in data set [12] it was 90 µM. The concentration in solution in data set [3] (solubility) was 470 µg/mL (≈ 1.76 mM). The figures for the half-life in [13] and in [4] were 3 min and 15 min, respectively. For the same compound, in data set [5], the Papp A→B is 0.083 ×10⁻⁶ cm/s.

The values are drawn from ChEMBL document CHEMBL1143268 (Bioorg Med Chem Lett, 2009).
